According to ChEMBL document CHEMBL4257486, “A novel allosteric inhibitor that prevents IKKβ activation” (Medchemcomm, 2018):
Calls of active or inactive are those of the source.

Experiments:
[1] = target: Protein kinase C delta type (Homo sapiens) (UniProt Q05655); assay: Inhibition of human PKCdelta using ERMRPRKRQGSVRRRV as substrate at 100 uM after 40 mins in presence of [gamma-33P-ATP] by scintillation counting analysis
Method in brief: (§1)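 Radiometric [γ-33P]ATP assay (specific activity approx. 500 cpm/pmol) run by an outsourced service. Compound was added first from a 50x stock in DMSO, giving 2% DMSO final. Positive controls contained DMSO only; blanks used a reference inhibitor to set 0% activity. Reactions were started with MgATP mix, run 40 min at room temperature, and stopped with 3% phosphoric acid. They were spotted on P30 filtermat, washed in 75 mM phosphoric acid and methanol, and scintillation counted.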

[2] = target: T1, Protein kinase C zeta type (Homo sapiens) (UniProt Q05513); assay: Inhibition of human PKCzeta using ERMRPRKRQGSVRRRV as substrate at 100 uM after 40 mins in presence of [gamma-33P-ATP] by scintillation counting analysis; method in brief: as §1
T1 sequence (whole entry): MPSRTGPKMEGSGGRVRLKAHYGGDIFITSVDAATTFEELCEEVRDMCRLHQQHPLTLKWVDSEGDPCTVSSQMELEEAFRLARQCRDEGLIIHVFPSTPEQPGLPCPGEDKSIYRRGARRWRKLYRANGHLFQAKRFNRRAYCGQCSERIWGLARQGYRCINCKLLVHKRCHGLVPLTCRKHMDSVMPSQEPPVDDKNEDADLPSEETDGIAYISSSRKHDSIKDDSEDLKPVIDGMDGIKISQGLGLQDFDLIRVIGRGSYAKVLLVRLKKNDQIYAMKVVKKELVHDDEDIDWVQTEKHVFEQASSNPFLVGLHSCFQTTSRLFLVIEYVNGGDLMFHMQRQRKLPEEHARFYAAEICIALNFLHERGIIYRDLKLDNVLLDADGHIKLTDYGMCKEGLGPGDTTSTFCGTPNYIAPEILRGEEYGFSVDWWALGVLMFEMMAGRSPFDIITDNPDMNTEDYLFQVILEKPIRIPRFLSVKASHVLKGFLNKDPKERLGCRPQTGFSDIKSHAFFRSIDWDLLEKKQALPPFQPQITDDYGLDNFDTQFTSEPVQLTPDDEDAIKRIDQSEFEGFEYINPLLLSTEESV

[3] = target: Receptor tyrosine-protein kinase erbB-2 (Homo sapiens) (UniProt P04626); assay: Inhibition of human ErbB2 using poly(Glu-Tyr) as substrate at 100 uM after 40 mins in presence of [gamma-33P-ATP] by scintillation counting analysis; method in brief: as §1
[4] = target: Tyrosine-protein kinase Lck (Homo sapiens) (UniProt P06239); assay: Inhibition of human Lck using KVEKIGEGTYGVVYK (Cdc2 peptide) as substrate at 100 uM after 40 mins in presence of [gamma-33P-ATP] by scintillation counting analysis; method in brief: as §1
[5] = target: Epidermal growth factor receptor (Homo sapiens) (UniProt P00533); assay: Inhibition of human EGFR using poly[Glu:Tyr] (4:1) as substrate at 100 uM after 40 mins in presence of [gamma-33P-ATP] by scintillation counting analysis; method in brief: as §1
Homo sapiens = species on record: Homo sapiens; assay: Inhibition of human PKA using LRRASLG (Kemptide) as substrate at 100 uM after 40 mins in presence of [gamma-33P-ATP] by scintillation counting analysis; method in brief: as §1
[6] = target: Insulin-like growth factor 1 receptor (Homo sapiens) (UniProt P08069); assay: Inhibition of human activated IGF-1R using KKKSPGEYVNIEFG as substrate at 100 uM after 40 mins in presence of [gamma-33P-ATP] by scintillation counting analysis; method in brief: as §1
[7] = target: T2, Tyrosine-protein kinase JAK3 (Homo sapiens) (UniProt P52333); assay: Inhibition of human JAK3 using GGEEEEYFELVKKKK as substrate at 100 uM after 40 mins in presence of [gamma-33P-ATP] by scintillation counting analysis; method in brief: as §1
T2 sequence (whole entry): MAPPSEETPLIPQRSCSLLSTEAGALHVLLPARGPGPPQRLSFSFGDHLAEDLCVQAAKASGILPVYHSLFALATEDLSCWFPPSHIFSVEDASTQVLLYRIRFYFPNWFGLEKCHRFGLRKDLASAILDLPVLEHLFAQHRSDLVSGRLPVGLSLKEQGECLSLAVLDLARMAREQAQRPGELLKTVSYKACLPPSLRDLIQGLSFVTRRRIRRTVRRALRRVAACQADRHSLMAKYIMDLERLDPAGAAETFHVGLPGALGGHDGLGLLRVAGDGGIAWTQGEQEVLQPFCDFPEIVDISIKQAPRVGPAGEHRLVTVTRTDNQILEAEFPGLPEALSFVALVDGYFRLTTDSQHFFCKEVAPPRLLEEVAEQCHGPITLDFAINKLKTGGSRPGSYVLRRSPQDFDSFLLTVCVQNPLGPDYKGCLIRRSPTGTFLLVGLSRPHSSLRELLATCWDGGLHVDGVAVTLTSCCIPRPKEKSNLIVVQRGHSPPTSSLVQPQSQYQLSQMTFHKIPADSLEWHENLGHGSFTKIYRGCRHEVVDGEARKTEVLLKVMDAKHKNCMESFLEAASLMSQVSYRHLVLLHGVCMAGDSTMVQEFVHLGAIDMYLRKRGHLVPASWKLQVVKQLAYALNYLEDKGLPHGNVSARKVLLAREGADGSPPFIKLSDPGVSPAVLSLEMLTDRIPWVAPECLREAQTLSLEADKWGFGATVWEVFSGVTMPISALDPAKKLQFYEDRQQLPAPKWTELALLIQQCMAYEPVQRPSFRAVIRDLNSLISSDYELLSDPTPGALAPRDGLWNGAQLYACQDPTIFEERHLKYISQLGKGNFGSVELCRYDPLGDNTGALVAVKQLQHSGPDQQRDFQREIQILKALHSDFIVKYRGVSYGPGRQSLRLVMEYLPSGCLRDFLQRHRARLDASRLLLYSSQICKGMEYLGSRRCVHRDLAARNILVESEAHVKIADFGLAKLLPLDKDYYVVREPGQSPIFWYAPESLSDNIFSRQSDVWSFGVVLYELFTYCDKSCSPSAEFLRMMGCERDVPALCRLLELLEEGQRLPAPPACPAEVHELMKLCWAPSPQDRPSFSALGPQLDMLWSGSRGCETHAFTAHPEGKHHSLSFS

[8] = target: Protein kinase C alpha type (Homo sapiens) (UniProt P17252); assay: Inhibition of human PKCalpha at 100 uM after 40 mins in presence of [gamma-33P-ATP] by scintillation counting analysis; method in brief: as §1

Measured: inhibition

Protein kinase C delta type (Homo sapiens), sequence (Q05655 whole entry, looked up): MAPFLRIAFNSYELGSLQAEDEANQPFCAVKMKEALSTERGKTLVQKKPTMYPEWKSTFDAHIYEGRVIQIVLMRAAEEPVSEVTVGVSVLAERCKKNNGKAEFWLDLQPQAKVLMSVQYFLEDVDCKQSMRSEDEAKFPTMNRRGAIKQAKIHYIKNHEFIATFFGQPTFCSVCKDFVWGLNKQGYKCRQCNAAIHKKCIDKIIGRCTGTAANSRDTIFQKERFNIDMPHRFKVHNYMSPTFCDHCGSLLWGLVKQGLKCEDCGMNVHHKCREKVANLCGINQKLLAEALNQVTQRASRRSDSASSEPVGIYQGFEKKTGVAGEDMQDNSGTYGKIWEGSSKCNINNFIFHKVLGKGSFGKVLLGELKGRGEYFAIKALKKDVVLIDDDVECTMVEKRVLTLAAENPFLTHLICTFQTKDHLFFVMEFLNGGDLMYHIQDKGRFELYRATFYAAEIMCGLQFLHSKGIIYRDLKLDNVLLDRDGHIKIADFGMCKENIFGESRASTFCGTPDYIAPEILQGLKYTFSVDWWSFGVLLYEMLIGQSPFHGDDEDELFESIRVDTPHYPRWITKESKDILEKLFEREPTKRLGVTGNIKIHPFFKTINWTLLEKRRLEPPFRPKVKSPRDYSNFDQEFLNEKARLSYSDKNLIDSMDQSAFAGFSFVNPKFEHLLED
Epidermal growth factor receptor (Homo sapiens), sequence (P00533 whole entry): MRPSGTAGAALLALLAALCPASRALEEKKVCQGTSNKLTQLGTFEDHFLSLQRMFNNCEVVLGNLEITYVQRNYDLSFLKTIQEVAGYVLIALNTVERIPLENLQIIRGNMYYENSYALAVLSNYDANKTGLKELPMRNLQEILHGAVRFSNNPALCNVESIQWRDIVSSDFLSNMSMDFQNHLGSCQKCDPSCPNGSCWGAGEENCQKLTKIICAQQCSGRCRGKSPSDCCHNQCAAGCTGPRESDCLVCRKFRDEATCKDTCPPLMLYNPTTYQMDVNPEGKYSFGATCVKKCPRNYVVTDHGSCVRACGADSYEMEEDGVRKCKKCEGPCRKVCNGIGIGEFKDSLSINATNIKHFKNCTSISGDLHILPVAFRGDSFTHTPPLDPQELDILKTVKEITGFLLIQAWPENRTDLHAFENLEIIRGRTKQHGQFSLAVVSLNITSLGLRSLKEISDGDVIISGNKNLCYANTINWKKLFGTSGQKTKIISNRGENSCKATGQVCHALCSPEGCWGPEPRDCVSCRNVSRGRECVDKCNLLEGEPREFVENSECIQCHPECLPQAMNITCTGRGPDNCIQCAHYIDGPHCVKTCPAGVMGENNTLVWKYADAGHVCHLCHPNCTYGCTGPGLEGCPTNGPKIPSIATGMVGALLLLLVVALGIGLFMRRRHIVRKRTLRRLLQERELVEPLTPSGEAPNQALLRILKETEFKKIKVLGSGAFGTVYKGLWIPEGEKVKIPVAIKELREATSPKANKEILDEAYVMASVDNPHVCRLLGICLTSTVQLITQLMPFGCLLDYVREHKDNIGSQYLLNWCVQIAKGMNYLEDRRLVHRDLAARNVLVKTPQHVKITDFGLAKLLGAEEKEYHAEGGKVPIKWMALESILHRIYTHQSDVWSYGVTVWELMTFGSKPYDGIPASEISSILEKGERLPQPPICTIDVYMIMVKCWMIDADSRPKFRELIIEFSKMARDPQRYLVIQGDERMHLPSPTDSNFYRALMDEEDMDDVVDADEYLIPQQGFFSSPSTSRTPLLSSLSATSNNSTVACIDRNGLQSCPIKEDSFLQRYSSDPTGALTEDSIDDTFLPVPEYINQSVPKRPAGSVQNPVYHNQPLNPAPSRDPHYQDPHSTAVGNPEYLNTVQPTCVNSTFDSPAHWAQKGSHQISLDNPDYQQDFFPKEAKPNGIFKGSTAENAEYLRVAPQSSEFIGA
Tyrosine-protein kinase Lck (Homo sapiens), sequence (P06239 2-509 limits assumed): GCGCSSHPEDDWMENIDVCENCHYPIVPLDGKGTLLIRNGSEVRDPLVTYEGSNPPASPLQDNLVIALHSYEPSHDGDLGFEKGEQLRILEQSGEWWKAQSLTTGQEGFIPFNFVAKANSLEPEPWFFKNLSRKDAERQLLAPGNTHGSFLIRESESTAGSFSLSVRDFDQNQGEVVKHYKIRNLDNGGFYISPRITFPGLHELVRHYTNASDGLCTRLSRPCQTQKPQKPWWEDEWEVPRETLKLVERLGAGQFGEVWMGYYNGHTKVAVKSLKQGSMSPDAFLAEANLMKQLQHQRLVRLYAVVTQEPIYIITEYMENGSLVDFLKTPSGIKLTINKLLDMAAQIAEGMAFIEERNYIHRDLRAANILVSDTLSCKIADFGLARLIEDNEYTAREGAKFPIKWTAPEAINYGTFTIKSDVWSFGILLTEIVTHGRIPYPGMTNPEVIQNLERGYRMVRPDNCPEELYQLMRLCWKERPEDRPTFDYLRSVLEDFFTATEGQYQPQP
Insulin-like growth factor 1 receptor (Homo sapiens), sequence (P08069 31-736 limits assumed): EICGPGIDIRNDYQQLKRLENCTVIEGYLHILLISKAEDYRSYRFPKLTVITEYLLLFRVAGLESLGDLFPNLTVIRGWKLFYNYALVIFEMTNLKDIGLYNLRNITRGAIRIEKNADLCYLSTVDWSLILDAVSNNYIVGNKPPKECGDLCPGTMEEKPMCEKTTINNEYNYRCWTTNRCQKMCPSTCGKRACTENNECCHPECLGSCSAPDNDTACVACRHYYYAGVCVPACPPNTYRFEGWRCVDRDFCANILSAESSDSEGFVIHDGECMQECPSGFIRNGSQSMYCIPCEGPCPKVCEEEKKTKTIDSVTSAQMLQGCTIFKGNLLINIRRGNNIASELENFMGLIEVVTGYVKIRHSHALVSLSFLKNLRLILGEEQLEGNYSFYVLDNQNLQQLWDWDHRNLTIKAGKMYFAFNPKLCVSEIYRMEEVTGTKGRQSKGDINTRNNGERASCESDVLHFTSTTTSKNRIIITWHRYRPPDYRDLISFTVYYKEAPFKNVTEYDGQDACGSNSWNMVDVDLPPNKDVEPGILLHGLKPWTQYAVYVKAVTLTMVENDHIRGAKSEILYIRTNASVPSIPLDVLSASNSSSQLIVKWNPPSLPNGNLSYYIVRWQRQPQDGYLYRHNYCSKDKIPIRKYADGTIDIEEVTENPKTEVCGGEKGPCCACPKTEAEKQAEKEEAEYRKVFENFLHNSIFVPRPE
Insulin-like growth factor 1 receptor (Homo sapiens), sequence (P08069 741-1367 limits assumed): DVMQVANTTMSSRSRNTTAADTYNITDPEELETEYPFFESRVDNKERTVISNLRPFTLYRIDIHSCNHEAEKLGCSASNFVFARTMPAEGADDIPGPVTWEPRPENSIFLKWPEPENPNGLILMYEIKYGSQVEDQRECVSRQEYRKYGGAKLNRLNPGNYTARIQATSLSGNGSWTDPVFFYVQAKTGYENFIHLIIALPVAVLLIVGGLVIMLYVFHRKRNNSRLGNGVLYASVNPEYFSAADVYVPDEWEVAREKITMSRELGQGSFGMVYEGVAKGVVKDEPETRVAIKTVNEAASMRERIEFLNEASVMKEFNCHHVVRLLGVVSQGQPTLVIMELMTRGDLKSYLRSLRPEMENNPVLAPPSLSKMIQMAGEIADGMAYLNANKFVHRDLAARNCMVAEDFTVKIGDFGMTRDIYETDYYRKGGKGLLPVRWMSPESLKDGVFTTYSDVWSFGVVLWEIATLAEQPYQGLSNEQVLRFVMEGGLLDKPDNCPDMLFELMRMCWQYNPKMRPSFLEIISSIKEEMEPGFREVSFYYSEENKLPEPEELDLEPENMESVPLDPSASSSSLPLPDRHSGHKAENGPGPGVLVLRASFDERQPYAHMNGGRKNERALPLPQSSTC

CCOc1c(S(=O)(=O)NC2CC(C)(C)NC(C)(C)C2)ccc(Cl)c1Cl
inactive: [1] | [2] | [3] | [4] | [5] | Homo sapiens | [6] | [7] | [8]
